In PubChem BioAssay:
Active and inactive are the calls of the source.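 Rule for the calls, unless noted: active = viability at or under a set limit in both replicates, limit being median viability minus 3 SD (cut at about 48% in these data, passing the limit was not always enough); inconclusive = at or under the limit in just one replicate; inactive = at or above the limit in both replicates.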

What was measured:
[1] = HUVEC growth inhibition – cell-based, human, primary screen (AID 575;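 active = viability at or below 30% in both replicate assays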;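 note: 100% = median of untreated cell wells with 0.1% DMSO on each plate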); conditions: HUVEC proliferation, CellTiter-Glo luminescence, 72 h; at 10 µM; stronger effect = lower value
How it was run: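 material = primary HUVEC, no more than 12 passages | input = 1250 cells per well | controls = vehicle and MePR control wells | measured by = CTG luminescence | times = 72 h compound incubation | format = collagen-coated 384-well format | read-out = % viability vs DMSO wells | doses = single 10 µM dose, 0.1% DMSO, from 5x medium stock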

[2] = H69AR cell proliferation blockers – human, duplicate replicates, primary screen (AID 580); conditions: H69AR lung tumor cells viability, ATP luminescence, 72 h; at 10 µM; stronger effect = lower value;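 note: 100% = mean luminescence of untreated wells and 0% = no signal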
[3] = MRP1 drug-resistance reversers in H69AR cells – cell-based, doxorubicin co-treatment, pilot screen (AID 601;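 active = viability loss from added drug above about 55%, and viability with drug at most 40%, in both replicates, limit read from the data, passing the limit was not always enough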); conditions: CellTiter-Glo, 72 h, at 10 µM; for differential viability (reversal): stronger effect = higher value
[4] = yeast transport mutant growth inhibition pilot in 384-well plates, post-Golgi transport modulator project (AID 636; in the data active = inhibition above about 31%); conditions: absorbance 615 nm, about 18 h, stronger effect = higher value
[5] = growth suppression of yeast trafficking mutant, preliminary HTS, modulators of trafficking downstream of Golgi apparatus project, 1536-format plate, OD 615 nm (AID 637; in the data active = inhibition above about 30%); conditions: yeast transport mutant growth, absorbance 615 nm, 18 h; stronger effect = higher value
[6] = H69AR cells + 2 uM doxorubicin, measured here: viability with 2 uM doxorubicin, stronger effect = lower value
[7] = H69AR cells, compound alone cytotoxicity

SMILES	viability [1]	viability [2]	differential viability (reversal) ([3]; H69AR cells + 2 uM doxorubicin)	viability [3, 6] [%]	viability [3, 7] [%]	inhibition [4]	inhibition [5]
O=C(CCCCn1c(=O)[nH]c2ccsc2c1=O)NCc1cccnc1	96.3% (inactive)	99.1% (inactive)	2.01% (inactive)	97.1	99.1	-1.18% (inactive)	-0.63% (inactive)
CN(C)c1nc(N)nc(CSc2nnnn2-c2cccc3ccccc23)n1	99.9% (inactive)	70.1% (inactive)	-3.27% (inactive)	73.4	70.1	-6.58% (inactive)	4.13% (inactive)
CCc1ccc(NC(=O)c2cccnc2)cc1	95.9% (inactive)	105% (inactive)	23.7% (inactive)	81.7	105	-7.2% (inactive)	-3.02% (inactive)
COC(=O)c1cccc(NC(=O)CSc2nnc(COc3ccccc3)n2C)c1	102% (inactive)	101% (inactive)	13.7% (inactive)	87	101	-4.27% (inactive)	2.22% (inactive)
COC(=O)c1ccc(CN(c2ccccc2OC)S(=O)(=O)c2cccs2)o1	98.8% (inactive)	86.2% (inactive)	-15.4% (inactive)	102	86.2	-6.88% (inactive)	-7.14% (inactive)
Cc1ccc(NC(=O)CSc2nnc(-c3ccccn3)n2C)cc1	115% (inactive)	91.5% (inactive)	-0.845% (inactive)	92.3	91.5	-7.73% (inactive)	-8.89% (inactive)
Cc1ccc(NC(=O)c2ccccc2F)nc1	68.1% (inactive)	90.9% (inactive)	-6.37% (inactive)	97.2	90.9	-4.93% (inactive)	1.11% (inactive)
CCOC(=O)CSC1=Nc2ccccc2C2=NC(CC(=O)NCc3cccs3)C(=O)N12 (configuration not stated)	81.9% (inactive)	91.7% (inactive)	5.7% (inactive)	86	91.7	-6.75% (inactive)	-5.56% (inactive)
CCOc1ccc(N2CC(C(=O)Nc3ccc(F)cc3F)CC2=O)cc1 (configuration not stated)	110% (inactive)	111% (inactive)	19.7% (inactive)	90.9	111	-0.26% (inactive)	-5.08% (inactive)
CC1(C)NC(=O)N(CCOc2cccc(Cl)c2Cl)C1=O	98.7% (inactive)	102% (inactive)	14.6% (inactive)	87.5	102	-5.2% (inactive)	10.2% (inactive)
CC1(C)NC(=O)N(CCCOc2ccc(Br)cc2Cl)C1=O	86% (inactive)	89.7% (inactive)	15.5% (inactive)	74.3	89.7	-3.82% (inactive)	4.29% (inactive)
CC(=O)c1cc(-c2ccccc2)n(CC(=O)N2CCC(N3CCCCC3)CC2)c1C	85.3% (inactive)	82.7% (inactive)	-2.33% (inactive)	85.1	82.7	-2.73% (inactive)	0.63% (inactive)
CCOC(=O)C1CCN(C(=O)c2c(-c3c(Cl)cccc3Cl)noc2C)CC1	95.8% (inactive)	84.8% (inactive)	-6.21% (inactive)	91.1	84.8	-2.73% (inactive)	-9.68% (inactive)
COc1cccc(-c2cc(C(F)(F)F)n3nc(N)nc3n2)c1	92.3% (inactive)	88.9% (inactive)	-2.71% (inactive)	91.6	88.9	-0.53% (inactive)	10.3% (inactive)
O=C(O)c1ccc(-n2nc(C(F)(F)F)c3c2-c2ccoc2CC3)cc1	70.8% (inactive)	97% (inactive)	9.15% (inactive)	87.9	97	0.39% (inactive)	-1.43% (inactive)
NC(=O)c1sc2nc3c(c(-c4ccco4)c2c1N)CCC3	75.7% (inactive)	81.4% (inactive)	-16.8% (inactive)	98.2	81.4	-5.47% (inactive)	-8.57% (inactive)
O=P1(O)C=C(c2ccccc2)NC(c2ccccc2)=C1	108% (inactive)	91.7% (inactive)	-4.4% (inactive)	96.1	91.7	-4.93% (inactive)	0.48% (inactive)
CCOC(=O)C1CCN(S(=O)(=O)c2cccc(-c3csc(C)n3)c2)CC1	101% (inactive)	90.4% (inactive)	5.91% (inactive)	84.5	90.4	-5.2% (inactive)	3.81% (inactive)
Cc1nn(Cc2ccccc2)c(C)c1NC(=O)CCC(=O)O	110% (inactive)	89.4% (inactive)	-8.23% (inactive)	97.7	89.4	3.42% (inactive)	-1.75% (inactive)
CC1(C)NC(=O)N(CC(O)CN2CCCCC2)C1=O (configuration not stated)	105% (inactive)	93.1% (inactive)	-2.85% (inactive)	96	93.1	-3.73% (inactive)	-4.92% (inactive)
CCOC(=O)N1CCC(N(C(=O)Nc2ccc(Cl)c(Cl)c2)C(C)CC)CC1 (configuration not stated)	79.3% (inactive)	97.7% (inactive)	4.27% (inactive)	93.4	97.7	-2.63% (inactive)	0.79% (inactive)

SMILES	viability [1]	viability [2]	differential viability (reversal) ([3]; H69AR cells + 2 uM doxorubicin)	viability [3, 6] [%]	viability [3, 7] [%]	inhibition [4]	inhibition [5]
O=C(Nc1ncnc2sc3c(c12)CCCCC3)c1ccco1	91.5% (inactive)	73.8% (inactive)	-0.73% (inactive)	74.5	73.8	-2.08% (inactive)	3.65% (inactive)
O=C(c1cc(-c2cccc(O)c2)on1)N1CCN(C(c2ccccc2)c2ccccc2)CC1	98.8% (inactive)	26.8% (active)	4.38% (inactive)	22.4	26.8	0.26% (inactive)	-3.5% (inactive)
CCCn1c(=N)n(CCOc2ccc(OC)cc2)c2ccccc21	91.4% (inactive)	69.8% (inactive)	1.35% (inactive)	68.5	69.8	-6.05% (inactive)	3.49% (inactive)
CN(CC(=O)O)S(=O)(=O)c1cc(Cl)ccc1Cl	112% (inactive)	96.8% (inactive)	12.2% (inactive)	84.6	96.8	-2.53% (inactive)	-5.24% (inactive)
CCn1nccc1C(=O)Nc1nccs1	104% (inactive)	93.7% (inactive)	10% (inactive)	83.7	93.7	-4.34% (inactive)	3.65% (inactive)
O=C(CSCc1ccccn1)Nc1ccccc1	102% (inactive)	94.4% (inactive)	7.96% (inactive)	86.4	94.4	-5.07% (inactive)	-6.19% (inactive)
CC(C)NC(=O)c1ccccc1NC(=O)c1ccccc1N(C)S(C)(=O)=O	103% (inactive)	88.9% (inactive)	-4.12% (inactive)	93	88.9	-7.37% (inactive)	1.9% (inactive)
Cc1cc(NC(=O)COc2ncnc3sc(C)c(C)c23)no1	97.6% (inactive)	89.8% (inactive)	3.08% (inactive)	86.7	89.8	-3.77% (inactive)	5.56% (inactive)
CCSc1nnc(NC(=O)c2cc(C)oc2C)s1	85% (inactive)	99.7% (inactive)	12.6% (inactive)	87.1	99.7	-3.55% (inactive)	3.33% (inactive)
Cc1cc(C)n(S(=O)(=O)c2cc(C(=O)O)c(Cl)cc2Cl)n1	102% (inactive)	82.6% (inactive)	-10.2% (inactive)	92.8	82.6	-3.47% (inactive)	4.29% (inactive)
Brc1ccc(-c2nnc3sc(CN4CCC5(CC4)OCCO5)cn23)cc1	113% (inactive)	95.9% (inactive)	7.72% (inactive)	88.1	95.9	-2.08% (inactive)	-2.22% (inactive)
O=S1(=O)C=C(Sc2nc3ccccc3s2)c2ccccc21	9.16% (active)	1.38% (active)	0.39% (inactive)	0.99	1.38	37.3% (active)	55.6% (active)
O=S(=O)(NCCc1ccncc1)c1cc(Br)ccc1F	97.5% (inactive)	98.2% (inactive)	13.4% (inactive)	84.8	98.2	-3.9% (inactive)	13.5% (inactive)
CCOc1ccccc1N(CC(=O)N1CCOCC1)S(=O)(=O)c1ccccc1	108% (inactive)	99% (inactive)	1.18% (inactive)	97.8	99	2.8% (inactive)	-4.76% (inactive)
Cc1c(Cc2ccccc2)sc(N)c1C(N)=O	86.5% (inactive)	93.5% (inactive)	2.93% (inactive)	90.6	93.5	-3.77% (inactive)	5.71% (inactive)
O=C(CCSc1nc(-c2ccco2)cc(C(F)(F)F)n1)NCCc1ccccc1	80.7% (inactive)	79% (inactive)	-15.4% (inactive)	94.4	79	-4.53% (inactive)	1.11% (inactive)
COc1ccc(OC)c(CNC(=O)CCN2C(=O)COc3ccccc32)c1	90.1% (inactive)	91.8% (inactive)	3.34% (inactive)	88.5	91.8	-1.32% (inactive)	-2.06% (inactive)
Cc1nc(SCC(=O)c2c[nH]c3ccccc23)n[nH]1	81.1% (inactive)	95.9% (inactive)	14.5% (inactive)	81.4	95.9	-7.5% (inactive)	-0.32% (inactive)
COc1cccc(N2CCN(c3ncnc4c3[nH]c3ccc(F)cc34)CC2C)c1 (configuration not stated)	2.17% (active)	3.55% (active)	-1.01% (inactive)	4.56	3.55	71% (active)	29.6% (inactive)
O=C(Nc1ccc(N2CCOCC2)cc1)C1CC1	109% (inactive)	97.1% (inactive)	8.07% (inactive)	89	97.1	-5.33% (inactive)	3.49% (inactive)
